ChEMBL document CHEMBL1138270, “Antimycobacterial activities of novel 1-(cyclopropyl/tert-butyl/4-fluorophenyl)-1,4-dihydro- 6-nitro-4-oxo-7-(substituted secondary amino)-1,8-naphthyridine-3-carboxylic acid” (J Med Chem, 2007)
Values after ≈ are worked out from the molar mass of the structure shown.

System: Mycobacterium tuberculosis
Assay: Antimycobacterial activity against multi-drug-resistant Mycobacterium tuberculosis by agar dilution method
Type: functional
How it was run: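 MIC was determined by agar dilution, in duplicate.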

Compound | MIC [µM]
CC1(C)COCN1c1nc2c(cc1[N+](=O)[O-])c(=O)c(C(=O)O)cn2C(C)(C)C | 0.1 (≈ 0.039 µg/mL)
O=C(O)c1cn(-c2ccc(F)cc2)c2nc(N3CCN(C(c4ccccc4)c4ccc(Cl)cc4)CC3)c([N+](=O)[O-])cc2c1=O (stereo not drawn) | 0.31 (≈ 0.19 µg/mL)
O=C(O)c1cn(-c2ccc(F)cc2)c2nc(N3CCC(O)(c4ccc(Cl)cc4)CC3)c([N+](=O)[O-])cc2c1=O | 0.72 (≈ 0.388 µg/mL)
CC(C)(C)n1cc(C(=O)O)c(=O)c2cc([N+](=O)[O-])c(N3CCC(N4CCCCC4)CC3)nc21 | 1.7 (≈ 0.778 µg/mL)
O=C(O)c1cn(C2CC2)c2nc(N3CCC(n4c(=O)[nH]c5cc(Cl)ccc54)CC3)c([N+](=O)[O-])cc2c1=O | 0.74 (≈ 0.388 µg/mL)
CC(C)(C)n1cc(C(=O)O)c(=O)c2cc([N+](=O)[O-])c(N3CCC(n4c(=O)[nH]c5cc(Cl)ccc54)CC3)nc21 | 2.88 (≈ 1.56 µg/mL)
CCN(CC)C(=O)C1CCCN(c2nc3c(cc2[N+](=O)[O-])c(=O)c(C(=O)O)cn3-c2ccc(F)cc2)C1 (stereo not drawn) | 1.52 (≈ 0.777 µg/mL)
CC(C)(C)n1cc(C(=O)O)c(=O)c2cc([N+](=O)[O-])c(N3CCN(Cc4ccc5c(c4)OCO5)CC3)nc21 | 3.06 (≈ 1.56 µg/mL)
CC(C)(C)n1cc(C(=O)O)c(=O)c2cc([N+](=O)[O-])c(N3CCC4(CC3)OCCO4)nc21 | 0.44 (≈ 0.19 µg/mL)
CC(C)(C)NC(=O)C1c2ccccc2CCN1c1nc2c(cc1[N+](=O)[O-])c(=O)c(C(=O)O)cn2C1CC1 (stereo not drawn) | 6.19 (≈ 3.13 µg/mL)
O=C(O)c1cn(-c2ccc(F)cc2)c2nc(N3CCSCC3)c([N+](=O)[O-])cc2c1=O | 0.91 (≈ 0.392 µg/mL)
CC(C)(C)n1cc(C(=O)O)c(=O)c2cc([N+](=O)[O-])c(N3CCSCC3)nc21 | 0.48 (≈ 0.188 µg/mL)
CN1CCN(c2nc3c(cc2[N+](=O)[O-])c(=O)c(C(=O)O)cn3-c2ccc(F)cc2)CC1c1ccccc1 (stereo not drawn) | 0.18 (≈ 0.0906 µg/mL)
CN1CCN(c2nc3c(cc2[N+](=O)[O-])c(=O)c(C(=O)O)cn3C(C)(C)C)CC1c1ccccc1 (stereo not drawn) | 0.84 (≈ 0.391 µg/mL)
O=C(O)c1cn(C2CC2)c2nc(N3CCN(C(=O)C4COc5ccccc5O4)CC3)c([N+](=O)[O-])cc2c1=O (stereo not drawn) | 1.49 (≈ 0.777 µg/mL)
CC1CN(c2nc3c(cc2[N+](=O)[O-])c(=O)c(C(=O)O)cn3C2CC2)CC(C)O1 (stereo not drawn) | 4.02 (≈ 1.56 µg/mL)
O=C(O)c1cn(-c2ccc(F)cc2)c2nc(N3CCC(N4CCCCC4)CC3)c([N+](=O)[O-])cc2c1=O | 1.57 (≈ 0.778 µg/mL)

Compound | MIC [µM]
CC(C)(C)n1cc(C(=O)O)c(=O)c2cc([N+](=O)[O-])c(N3CCN(C(=O)C4COc5ccccc5O4)CC3)nc21 (stereo not drawn) | 2.9 (≈ 1.56 µg/mL)
O=C(O)c1cn(C2CC2)c2nc(N3CCN(C(=O)c4ccco4)CC3)c([N+](=O)[O-])cc2c1=O | 3.44 (≈ 1.56 µg/mL)
CC(C)(C)NC(=O)C1c2ccccc2CCN1c1nc2c(cc1[N+](=O)[O-])c(=O)c(C(=O)O)cn2C(C)(C)C (stereo not drawn) | 1.49 (≈ 0.777 µg/mL)
O=C(O)c1cn2c(n1)CN(c1nc3c(cc1[N+](=O)[O-])c(=O)c(C(=O)O)cn3C1CC1)CC2 | 1.77 (≈ 0.779 µg/mL)
CC(C)(C)n1cc(C(=O)O)c(=O)c2cc([N+](=O)[O-])c(N3CCN(C(=O)c4ccco4)CC3)nc21 | 3.32 (≈ 1.56 µg/mL)
O=C(O)c1cn(C2CC2)c2nc(N3CCN(Cc4ccc5c(c4)OCO5)CC3)c([N+](=O)[O-])cc2c1=O | 1.58 (≈ 0.78 µg/mL)
CC(C)(C)n1cc(C(=O)O)c(=O)c2cc([N+](=O)[O-])c(N3CCn4cc(C(=O)O)nc4C3)nc21 | 0.42 (≈ 0.192 µg/mL)
COc1ccc(CC2C3=C(CCCC3)CCN2c2nc3c(cc2[N+](=O)[O-])c(=O)c(C(=O)O)cn3C2CC2)cc1 (stereo not drawn) | 0.74 (≈ 0.393 µg/mL)
CC1CN(c2nc3c(cc2[N+](=O)[O-])c(=O)c(C(=O)O)cn3-c2ccc(F)cc2)CC(C)O1 (stereo not drawn) | 0.43 (≈ 0.19 µg/mL)
O=C(O)c1cn2c(n1)CN(c1nc3c(cc1[N+](=O)[O-])c(=O)c(C(=O)O)cn3-c1ccc(F)cc1)CC2 | 0.38 (≈ 0.188 µg/mL)
O=C(O)c1cn(-c2ccc(F)cc2)c2nc(N3CCN(C(=O)c4ccco4)CC3)c([N+](=O)[O-])cc2c1=O | 1.54 (≈ 0.781 µg/mL)
O=C(O)c1cn(-c2ccc(F)cc2)c2nc(N3CCC(n4c(=O)[nH]c5cc(Cl)ccc54)CC3)c([N+](=O)[O-])cc2c1=O | 0.62 (≈ 0.359 µg/mL)
CC(C)(C)NC(=O)C1c2ccccc2CCN1c1nc2c(cc1[N+](=O)[O-])c(=O)c(C(=O)O)cn2-c1ccc(F)cc1 (stereo not drawn) | 1.39 (≈ 0.778 µg/mL)
CC(C)(C)n1cc(C(=O)O)c(=O)c2cc([N+](=O)[O-])c(N3CCC(O)(c4ccc(Cl)cc4)CC3)nc21 | 1.56 (≈ 0.781 µg/mL)
COc1c(N2CCNC(C)C2)c(F)cc2c(=O)c(C(=O)O)cn(C3CC3)c12 (stereo not drawn) [GATIFLOXACIN] | 8.34 (≈ 3.13 µg/mL)
NNC(=O)c1ccncc1 [ISONIAZID] | 45.6 (≈ 6.25 µg/mL)
